These results are taken from ChEMBL document CHEMBL1149900, “ent-Labdane diterpenoid lactone stereoisomers from Andrographis paniculata” (2008).

The GI50 is the concentration at which growth is held to half of that of the control. Read a low GI50 as greater sensitivity of the cells.

The test relates to HL-60. Nature of the test: Antiproliferative activity against human HL60 cells by trypan blue assay. It counts as functional. The method in brief:
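HL-60 cells seeded at 1 × 10^5 cells/mL, exposed to test compound at 5, 10, 20, 40 or 60 µM for 3 days. Viable growth scored by trypan blue staining, with total cells counted on a hemocytometer. GI50 taken as the concentration halving cell growth. Reported as mean ± SD of three independent experiments, with adriamycin as positive control.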
Take `C=C1CC[C@@H]2[C@](C)(CO)CCC[C@@]2(C)[C@@H]1CC/C(=C/CO)CO`: it took 20.4 µM to inhibit growth by half (GI50).

`C=C1CC[C@@H]2[C@](C)(CO)[C@H](O)CC[C@@]2(C)[C@@H]1C/C=C1/C(=O)OC[C@H]1O` [ANDROGRAPHOLIDE] had a 50% growth inhibitory concentration (GI50) of 9.33 µM.

On to `COc1cccc2c1C(=O)c1c(O)c3c(c(O)c1C2=O)C[C@@](O)(C(=O)CO)C[C@@H]3O[C@H]1C[C@H](N)[C@H](O)[C@H](C)O1` [DOXORUBICIN], for which growth was halved (GI50) at 0.018 µM.

In turn, `C=C1CC[C@@H]2[C@](C)(CO[C@@H]3O[C@H](CO)[C@@H](O)[C@H](O)[C@H]3O)[C@H](O)CC[C@@]2(C)[C@@H]1C/C=C1/C(=O)OC[C@H]1O` [ANDROGRAPHISIDE] returned a GI50 of 28.8 µM.

Molecule `C=C1CC[C@H]2[C@@](C)(CCC(=O)[C@@]2(C)CO)[C@@H]1CCC1=CCOC1=O` had a 50% growth inhibitory concentration (GI50) of 22.8 µM.

With `C=C1CC[C@@H]2[C@](C)(CO)[C@H](O)CC[C@@]2(C)[C@@H]1CCC1=CCOC1=O` [DEOXYANDROGRAPHOLIDE], halving of growth (GI50) required 25.5 µM.

Turning to `C=C1CC[C@@H]2[C@](C)(CO)[C@H](O)CC[C@@]2(C)[C@@H]1/C=C/C1=CCOC1=O`, the GI50 is 25.6 µM.

Take `C=C1CC[C@@H]2[C@](C)(CO)CCC[C@@]2(C)[C@@H]1CCC1=CCOC1=O` [ANDROGRAPANIN]: the GI50 turned out to be 20 µM.

Molecule `C=C1CC[C@@H]2[C@](C)(CO[C@@H]3O[C@H](CO)[C@@H](O)[C@H](O)[C@H]3O)CCC[C@@]2(C)[C@@H]1CCC1=CCOC1=O` [NEOANDROGRAPHOLIDE] yielded a GI50 of 26.7 µM.

Molecule `C=C1[C@H](O)C[C@@H]2[C@](C)(CO)[C@H](O)CC[C@@]2(C)[C@@H]1CCC1=CCOC1=O` gave a concentration for 50% growth inhibition (GI50) of 22.5 µM.

`C=C1CC[C@H]2[C@@](C)(CCC(=O)[C@@]2(C)CO)[C@@H]1/C=C/C1=CCOC1=O` gave a GI50 of 19.2 µM.

Regarding `C=C1CC[C@@H]2[C@](C)(CO)[C@H](O)CC[C@@]2(C)[C@@H]1CCO`, the GI50 was 24.9 µM.

On to `C=C1[C@@H](CCC2=CCOC2=O)[C@]2(C)CC[C@@H](O)[C@@](C)(CO)[C@H]2C[C@@H]1O`, for which it took 25.2 µM to inhibit growth by half (GI50).

As for `C=C1CC[C@@H]2[C@](C)(CO)[C@H](O)CC[C@@]2(C)[C@@H]1C[C@@H](O)[C@H]1C(=O)OC[C@H]1O`, the GI50 was found to be 26.6 µM.

Consider `C=C1CC[C@@H]2[C@](C)(CO)[C@H](O)CC[C@@]2(C)[C@@H]1/C=C/C1=CC(OC)OC1=O` (some centres undefined), for which the concentration for 50% growth inhibition (GI50) was 26.4 µM.

The molecule `C=C1CC[C@@H]2[C@](C)(CO)[C@H](O)CC[C@@]2(C)[C@@H]1C[C@H](O)[C@@H]1C(=O)OC[C@H]1O` registered a GI50 of 24.4 µM.

In turn, `C=C1CC[C@@H]2[C@](C)(CO)[C@H](O)CC[C@@]2(C)[C@@H]1/C=C/C(=O)O` returned a 50% growth inhibitory concentration (GI50) of 28.8 µM.

`C=C1CC[C@@H]2[C@](C)(CO)[C@H](O)CC[C@@]2(C)[C@@H]1CC/C(=C/CO)C(=O)O` yielded a 50% growth inhibitory concentration (GI50) of 22.4 µM.

As to `C=C1CC[C@@H]2[C@](C)(CO)[C@H](O)CC[C@@]2(C)[C@@H]1C/C=C1\C(=O)OC[C@H]1O`, the 50% growth inhibitory concentration (GI50) amounted to 6.3 µM.
